# Compound activity: PubChem, several laboratories
# Hits are enriched below; roughly 3.4% of the tested compounds scored in any of these assays.
# Runt-SMMHC FRET: inhibitors of human RUNX1 Runt domain binding to CBFb-SMMHC. Cerulean-Runt/Venus-CBFb-SMMHC FRET ratio 530/480, 1 h. inhibition, % at 20 µM. Q01196+Q13951. 220,000 tested, 0.74% active;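 active = mean inhibition across duplicate retests at 20 µM reaching about 50%, limit read from the data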;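 note: 0% = DMSO wells and 100% = wells with excess untagged CBFb-SMMHC; inhibitors lower the FRET ratio by blocking Runt binding to CBFb-SMMHC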
# Target sequence (Q01196 whole entry, looked up, the tested form may be a part): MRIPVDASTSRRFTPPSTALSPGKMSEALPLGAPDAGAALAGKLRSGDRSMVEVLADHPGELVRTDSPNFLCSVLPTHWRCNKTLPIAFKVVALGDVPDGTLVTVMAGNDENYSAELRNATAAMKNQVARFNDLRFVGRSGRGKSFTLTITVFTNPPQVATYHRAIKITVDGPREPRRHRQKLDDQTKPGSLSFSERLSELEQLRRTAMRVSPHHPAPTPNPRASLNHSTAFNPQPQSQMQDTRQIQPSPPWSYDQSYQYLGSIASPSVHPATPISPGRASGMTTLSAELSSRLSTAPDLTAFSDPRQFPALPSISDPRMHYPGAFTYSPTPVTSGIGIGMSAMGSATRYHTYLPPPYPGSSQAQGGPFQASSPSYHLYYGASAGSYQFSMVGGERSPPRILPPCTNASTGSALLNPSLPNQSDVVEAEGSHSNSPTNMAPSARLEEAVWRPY
# Target sequence (Q13951 whole entry, looked up, the tested form may be a part): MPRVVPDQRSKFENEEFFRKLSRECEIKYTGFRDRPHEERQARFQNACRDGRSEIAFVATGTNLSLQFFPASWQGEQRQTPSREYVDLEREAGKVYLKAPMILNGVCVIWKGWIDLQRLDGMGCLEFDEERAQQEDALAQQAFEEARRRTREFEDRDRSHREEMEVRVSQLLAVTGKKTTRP
# Runt-CBFb FRET: Runt domain-CBFb interaction inhibition; Q01196+Q13951; Cerulean-Runt/Venus-CBFb FRET ratio 530/480, 1 h; inhibition, % at 20 µM; 220,000 tested, 0.46% active;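 active = inhibition over about 50% at 20 µM in the single-dose screen, limit read from the data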;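 note: 0% = DMSO wells and 100% = excess unlabeled CBFb competitor control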
#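 Reagent – Venus-CBFb binding partner, 100 nM · Assay system – Cerulean-tagged RUNX1 Runt domain (FRET donor) fusion protein · Input – 100 nM per protein · Incubation – two 1 h room-temperature incubations shielded from light · Measured by – FRET fluorescence · Medium – Tris buffer pH 7.5 with salts and BSA · Benchmarks – unlabeled CBFb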
# PHOSPHO1 block: inhibitors of human PHOSPHO1 phosphatase; Q8TCT1; inhibition, % at 13.3 µM; recombinant PHOSPHO1, absorbance phosphatase assay; 290,000 tested, 1.1% active; in the data active = inhibition above about 60%
# RanGTP-Imp inh: inhibitors of RanGTP-importin-beta interaction, primary screen, biochemical, FRET, CFP-Ran, YFP-importin-beta, homogeneous; cell-free CFP-Ran/YFP-importin-beta FRET ratio; inhibition, % (test concentration not listed); 300,000 tested, 1.1% active;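 active = more than half of the replicate wells show a fall in the fluorescence ratio signal beyond about 16%, limit read from the data, passing the limit was not always enough; inconclusive = exactly half of the replicate wells pass the set limit; inactive = fewer than half of replicates pass the limit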;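 note: 0% = DMSO wells and 100% = Ran loaded with GDP instead of GTP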
# Wee1 degr inh: inhibitors of human Wee1 degradation; P30291; HeLa Luc-Wee1K328M stability, luciferase luminescence; 100% = proteasome inhibitor MG132 effect; reporter increase, % at 5 µM; 220,000 tested, 1.2% active; AID 1321;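 active = activation above the mean of all tested compounds plus 3 SD, set per screening run, cut at about 8.8% in these data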;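 note: cells exposed to compound for 20 h before luminescence read; 0% = DMSO alone and 100% = MG132 at 30 µM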
# Efa HMGR inh: E. faecalis class II HMG-CoA reductase inhibition; purified E. faecalis HMGR, NADPH absorbance 340 nm kinetic; inhibition, % at 10 µM; 190,000 tested, 0.41% active; AID 1066;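 active = inhibition above a set limit, the median over all tested compounds plus 3 SD, cut at about 9.5% in these data; inconclusive = no clear call, values can overlap the other calls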;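 note: enzyme runs in reverse so mevalonate oxidation gives rising NADPH absorbance; 0% = complete reaction with DMSO and 100% = background rate lacking mevalonate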
# * hit, by the source's call; ? = inconclusive; / = no result shown; ! = repeats disagree.
SMILES,Runt-SMMHC FRET,Runt-CBFb FRET,PHOSPHO1 block,RanGTP-Imp inh,Wee1 degr inh,Efa HMGR inh
Oc1c(/C=N/c2ccccn2)sc2ccccc12,16,10,11,23*,2,/
COc1ccccc1Nc1nc2c(s1)CCC2,6,4,76*,0,3,-1
COc1ccc(OC)c(N(CC(=O)NCCSC2CCCCC2)S(=O)(=O)c2ccccc2)c1,/,/,9,-1,/,/
Cc1cc2oc(=O)cc(CN3CCCc4ccccc43)c2cc1C,-5,-2,74*,-9,5,-3
CCOC(=O)c1c[nH][nH]c1=O,-2,2,27,?,1,/
CCOc1cccc(CN2CCC(N3CCC(C(=O)NCC4CCCO4)CC3)CC2)c1 (centres undefined),/,/,34,1,/,/
COC(=O)CSC1=C(C#N)C(=O)NC(c2ccccc2)S1 (centres undefined),-4,9,98*,2,-1,-2
O=C(CNC(=O)c1ccccc1)NCCc1ccc(O)c(O)c1,/,/,-1,7,/,/
CCOCCCN(C(=O)c1snc(C(N)=O)c1N)C(C(=O)NC1CCCC1)c1ccc(O)c(OC)c1 (centres undefined),/,/,44,2,/,/
COC(=O)c1sccc1NC(=O)Nc1ccccc1F,1,-1,63*,0,-3,7
O=C(COC(=O)c1cn(-c2ccccc2)nc1-c1cccs1)NC1CC1,2,-3,65*,-3,5,-3
Cc1ccc(CNC(=O)c2cc(S(=O)(=O)N3CCOCC3)cn2C)cc1,/,/,7,3,/,/
COc1cc(N2N=C(c3ccccc3)CC2c2ccccc2)c(C=O)cc1C=O (centres undefined),/,/,39,31*,/,/
CCN(C(=O)COC(=O)c1cc(-c2ccc(C)o2)nc2ccccc12)C1CCS(=O)(=O)C1 (centres undefined),1,12,0,1,0,-10
O=C(COC(=O)c1ccc(N2CCOCC2)c([N+](=O)[O-])c1)Nc1ccc2c(c1)OCO2,4,-1,2,3,-2,-3
COCCNC(=O)CN(c1ccc(F)cc1)S(=O)(=O)c1ccc2c(c1)OCCO2,/,/,22,-1,/,/
CC1CN(S(=O)(=O)c2cccc(C(=O)OCC(=O)c3cccs3)c2)CC(C)O1 (centres undefined),-2,1,-20,1,1,-2
CCN(C(=O)COC(=O)c1cc(-c2cccs2)nc2ccccc12)C1CCS(=O)(=O)C1 (centres undefined),6,-3,63*,4,6,-1
Cc1ccccc1Nc1nnc(SCc2cc([N+](=O)[O-])cc3c2OCOC3)s1,-4,-1,90*,4,-1,-5
CC1CN(C(=O)Cn2cc(S(=O)(=O)CC(=O)N3CCOCC3)c3ccccc32)CC(C)O1 (centres undefined),/,/,66*,3,/,/
C=CCNC(=S)NNC(=O)c1cccn(Cc2ccc(Cl)cc2)c1=O,6,/,-21,1,-2,-2
Cc1ccc(-c2nn(C)c(=O)c3ccccc23)cc1CNC(=O)Cn1nc(-c2ccccc2)c2ccccc2c1=O,0,-3,8,-3,0,-5
Cc1ccc(S(=O)(=O)Nn2c(O)c(C=C3N=c4ccccc4=N3)sc2=S)cc1,-8,-4,-28,-3,-2,/
O=C(Nn1c(O)c(C=C2N=c3ccccc3=N2)sc1=S)c1cccc(Cl)c1,-7,1,86*,-3,4,0
CN1CC=C2C(C#N)=C(N)C(C#N)(C#N)[C@H](c3ccoc3)[C@H]2C1,59*,39,9,51*,-1,-2
Cc1nn(C)cc1C(C(=O)NC1CCCCC1)N(C(=O)c1cnccn1)c1ccc(Oc2ccccc2)cc1 (centres undefined),1,-2,3,2,-2,3
COc1ccccc1N1N=C(c2ccc([N+](=O)[O-])cc2)CC1c1ccccc1 (centres undefined),/,/,14,-3,/,/
CCn1c(SCC(=O)c2cc(C)n(C)c2C)nnc1-c1ccccc1,1,2,62*,4,1,-5
O=c1oc2c(O)c(O)cc3c(=O)oc4c(O)c(O)cc1c4c23,46,36,45,/,1,24*
COc1ccc(C2SCCN2C(=O)c2ccc([N+](=O)[O-])cc2)cc1 (centres undefined),4,1,4,-1,-2,-3
